# Results of several laboratories.
# Protocols differ between the studies behind these lines.
# SLC22A8: Organic anion transporter 3 (SLC22A8, Homo sapiens, UniProt Q8TCC7)
Compound,tested on,test,system,setting,endpoint,result
COc1ccc([C@@H]2CN(C(=O)[C@@H](O)CO)C[C@@]2(C)[C@@H](C)O)cc1OC1CN(c2ccc(C)cn2)C1,,,"human, plasma","oral, 20 mg, single dose, healthy volunteers",AUC(0-inf),4090 ng·h/mL
CC(=O)O[C@H]1C(=O)[C@@]2(C)[C@H]([C@H](OC(=O)c3ccccc3)[C@]3(O)C[C@H](OC(=O)[C@H](O)[C@@H](NC(=O)c4ccccc4)c4ccccc4)C(C)=C1C3(C)C)[C@]1(OC(C)=O)CO[C@@H]1C[C@@H]2O,Bel-7402,"cell growth or viability, MTT",,48 h,IC50,28.2 µM
CN(C(=O)n1cnc(-c2ccc[n+]([O-])c2)c1)C1CCCCC1,SLC22A8,"transporter uptake, inhibitor",HEK293,3 µg/mL,inhibition,10%
CCCCNc1cc(C(=O)O)cc(S(N)(=O)=O)c1Oc1ccccc1,SLC22A8,"transporter uptake, inhibitor, radiometric",,"200 µM, 1 h, oocytes",inhibition,97%
CC(C)n1cc(C#N)c2cc(-n3cc(C(=O)O)cn3)ccc21,,,"human, plasma","oral, 200 mg, single dose, fed",AUC(0-t),43700 ng·h/mL
CCc1nc2c(C)cc(N3CCN(CC(=O)N4CC(O)C4)CC3)cn2c1N(C)c1nc(-c2ccc(F)cc2)c(C#N)s1,,,"human, plasma","oral, 1500 mg, single dose, fed, healthy volunteers",AUC(0-inf),168000 ng·h/mL
CC(C)(O)c1ccccc1-c1ccc2[nH]c(/C=C/c3ccc(C(F)(F)F)cc3)nc2c1,,,"male human, plasma","oral, 5 mg, single dose, fasted, healthy volunteers",AUC(0-t),971 ng·h/mL
O=C(O)CSc1nnc(Br)n1-c1ccc(C2CC2)c2ccccc12,SLC22A8,"transporter uptake, inhibitor, radiometric",,"5 µM, 1 h, oocytes",inhibition,64%
CON=C(N)c1ccc(-c2ccc(-c3ccc(C(N)=NOC)cc3)o2)cc1,"Cytochrome P450 4F3 (CYP4F3, Homo sapiens, UniProt Q08477)","enzyme activity, substrate",,,Km,3.2 µM
CC(C)(C)c1ccc(O)c(CN(Cc2cc(C(C)(C)C)ccc2O)C2CCC(NC(N)=O)CC2)c1 (stereo not shown),,,"male C57BL/6 mouse, brain","intraperitoneal, 5 mg/kg, single dose",tissue/plasma ratio,0.68
